Compounds with a hit are over-represented: about 1.7% of the library has one in this group of screens.
LMPTP inh: LMPTP (human) inhibition; AID 651560; recombinant LMPTP-A, OMFP fluorogenic substrate, fluorescence intensity; inhibition, % at 20 µM; 360,000 tested, 0.22% active;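 active = compounds that cut the enzyme signal by at least half of the control window in the single-dose screen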
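Test system: LMPTP-A phosphatase enzyme. Amount: LMPTP-A at 0.625 nM final in the reaction. Reagent: OMFP substrate, 400 µM final. Times: 50 min at room temperature. Signal: endpoint fluorescence intensity from OMFP dephosphorylation. Read-out basis: % inhibition. Benchmarks: no-enzyme and uninhibited controls.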
DNMT1 inh: blocks human DNA methyltransferase DNMT1; DNMT1 molecular beacon, Hinp1I cleavage, fluorescence; P26358; 360,000 tested, 0.83% active; inhibition (reported as % activation of signal), % at 10 µM; AID 588458; in the data active = inhibition above about 50%
STEP inh: inhibitors of human striatal-enriched phosphatase STEP. P54829. recombinant STEP, OMFP fluorogenic substrate, fluorescence. inhibition, % at 20 µM. 360,000 tested, 0.25% active. AID 588621;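 active = inhibition at 20 µM, scaled per plate between control wells, above about 37%, limit read from the data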
Target sequence (P54829 whole entry, looked up): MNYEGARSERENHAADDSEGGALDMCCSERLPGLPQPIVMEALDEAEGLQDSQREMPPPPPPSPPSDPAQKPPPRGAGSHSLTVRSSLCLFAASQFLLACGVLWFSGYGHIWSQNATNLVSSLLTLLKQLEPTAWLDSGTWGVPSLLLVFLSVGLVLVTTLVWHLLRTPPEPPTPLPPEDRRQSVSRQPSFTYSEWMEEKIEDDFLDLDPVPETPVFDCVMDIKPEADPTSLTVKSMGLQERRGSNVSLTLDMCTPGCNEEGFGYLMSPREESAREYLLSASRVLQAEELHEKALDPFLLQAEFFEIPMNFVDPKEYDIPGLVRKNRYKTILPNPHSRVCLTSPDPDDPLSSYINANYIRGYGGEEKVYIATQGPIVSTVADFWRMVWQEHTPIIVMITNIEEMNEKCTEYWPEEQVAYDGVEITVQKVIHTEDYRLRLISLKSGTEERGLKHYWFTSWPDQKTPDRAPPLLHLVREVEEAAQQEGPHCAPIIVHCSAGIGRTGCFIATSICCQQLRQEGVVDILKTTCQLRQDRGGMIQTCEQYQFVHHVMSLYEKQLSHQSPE
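Assay system: isolated STEP enzyme. Buffer or medium: pH 6.0 Bis-Tris with DTT and Tween 20. Also added: fluorogenic phosphatase substrate OMFP at 25 µM final. Dosing: 20 µM, 1% DMSO. Timing: 20 min reaction, room temperature, in the dark. Measured by: fluorescence intensity, excitation 480 nm, emission 540 nm. Evaluation: normalized % inhibition.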
SUMO1-SIM PPI: alters human SUMO1 binding to SIM partners | inhibition, % at 20 µM | SUMO1 binding to a labelled peptide, TR-FRET, 1 h | 360,000 tested, 0.33% active | AID 602429 | P63165; in the data active = inhibition above about 37%
Target sequence (P63165 whole entry, looked up): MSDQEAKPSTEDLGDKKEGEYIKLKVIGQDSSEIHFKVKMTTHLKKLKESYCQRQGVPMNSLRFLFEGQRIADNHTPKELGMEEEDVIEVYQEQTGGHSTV
Scp-1 inhibitor: inhibitors of human Scp-1 phosphatase; Q9GZU7; Recombinant Scp1, phosphopeptide, malachite green phosphate absorbance; inhibition, % at 20 µM; 340,000 tested, 0.88% active;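 active = inhibition above about 50% at 20 µM, limit read from the data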
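Incubation: 45 min enzyme reaction at room temperature / System: truncated SCP-1 phosphatase (76-261aa) / Reagent: Phospho 17-mer peptide substrate / Buffer or medium: Acidic Tris acetate buffer with magnesium and detergent / Signal: absorbance at 630 nm / Doses: one concentration, 20 µM, with 1.0% DMSO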
Each line names hits and unclear results; the compound was inactive in the other large screens; ! = a repeat was not active.

CCCCCC(=O)Nc1nc(C)c(-c2csc(Nc3cc(Cl)ccc3C)n2)s1	SUMO1-SIM PPI 81.4
Cc1ccc(Cl)cc1NC1=C/C(=N\S(=O)(=O)c2cccs2)c2ccccc2C1=O	DNMT1 inh 57!
Nc1cc(C(=O)O)c(N)c2c1C(=O)c1ccccc1C2=O	Scp-1 inhibitor 82
Cc1cc(C)c2nc(C)cc(N/N=C/c3ccc(O)cc3)c2c1	LMPTP inh 69.1, DNMT1 inh 61.9
CC(C)CN(C(=O)COC(=O)CCC(=O)c1ccc(Cl)cc1)c1c(N)n(Cc2ccccc2)c(=O)[nH]c1=O	none
CCOC(=O)/C(C)=C1\NC(C)(C)Cc2ccccc21	Scp-1 inhibitor 100.8
COc1ccccc1N1CCN(/N=C/c2ccc([N+](=O)[O-])cc2)CC1	none
COc1ccc(CCNC(=O)c2ccc3nc(-c4ccco4)c(-c4ccco4)nc3c2)cc1OC	LMPTP inh 63.9, DNMT1 inh 98.4, SUMO1-SIM PPI 47.0, Scp-1 inhibitor 89.3
COCCN=c1scc(-c2ccco2)n1/N=C/c1ccc(O)c(O)c1O	LMPTP inh 73.5, DNMT1 inh 69.8, Scp-1 inhibitor 88.5
COc1ccccc1C(=O)N=Nc1c(O)[nH]c2ccc([N+](=O)[O-])cc12	none
CC(=O)Oc1cc2cccc(OC(C)=O)c(=O)c2c(OC(C)=O)c1OC(C)=O	DNMT1 inh 59.1, Scp-1 inhibitor 58.2
COc1ccc(OC)c(NC(=O)C2(C)CCN2C(C)C)c1 (stereo unspecified)	none (no result: Scp-1 inhibitor)
O=C(/C=C/c1ccccc1Cl)N1CCOCC1	none
CC(C)Cn1c(N)c(C(=O)COC(=O)c2cc(-c3ccccc3)nc3ccccc23)c(=O)n(C)c1=O	none
CC(=O)c1ccc(NC(=O)c2ccc(NC(=O)c3ccco3)cc2)cc1	LMPTP inh 72, STEP inh 86
O=[N+]([O-])c1ccc(S(=O)(=O)N2CCN(Cc3ccco3)CC2)cc1	none
Oc1ccc(/C=N/NC(=S)Nc2cccnc2)c(O)c1O	LMPTP inh 84, SUMO1-SIM PPI 81
C1=C[C@H]2CC[C@@H]1N(c1ccccc1)O2	none
CCN1/C(=C2/SC(=S)NC2=O)Sc2ccccc21	none
COc1ccc(-n2sc3ccc(F)cc3c2=O)cc1	Scp-1 inhibitor 81
O=C(C[C@H]1C[C@H](C(=O)N2CCCCC2)[C@@]2(CCc3ccccc3)c3[nH]c4ccc(Cl)cc4c3CCN2C1=O)NCCc1ccccn1	none
COc1cc(N=Nc2ccc(C(=O)N(C)C)cc2)c(C)cc1N	none
O=C(Nc1ccc2nc(-c3ccco3)c(-c3ccco3)nc2c1)NC1CC1	LMPTP inh 70.5, DNMT1 inh 92.6, STEP inh 54.2, SUMO1-SIM PPI 75.9, Scp-1 inhibitor 92.2
COCCCn1c2nc3ccccc3nc2c2c(=O)n(Cc3ccc(Cl)cc3)cnc21	none
O=C(c1ccccc1)C(Nc1ccccn1)c1ccccc1 (stereo unspecified)	none
COc1c(Cl)cc(C(=O)Nc2cccnc2)cc1Cl	none (no result: Scp-1 inhibitor)
O=C(/C=C/c1ccncc1)c1ccc(NC(=O)c2ccccc2F)cc1	LMPTP inh 57.0
Cc1c(-c2ccccc2)n[nH]c1C(=O)NN	none
O=C(O)c1ccc(NC2=C/C(=N/S(=O)(=O)c3cccs3)c3ccccc3C2=O)cc1	DNMT1 inh 97, SUMO1-SIM PPI 65 (no result: Scp-1 inhibitor)
CCOC(=O)/C(=C\c1cccc(O)c1)c1nc2sc(C)c(C)c2c(=O)[nH]1	STEP inh 84.6
CN(C)CCCn1c2c3ccccc3ccc2c2oc(=O)c3ccccc3c21	DNMT1 inh 77
C=CCN=c1scc(-c2ccco2)n1/N=C/c1ccc(O)c(O)c1O	none
COc1ccc(C)cc1N=Nc1ccc(O)c2ncccc12	none
CC(C)c1ccc(OCCCCN2CCCCC2)cc1	none
CSC1=NNC(c2ccc(C(C)(C)C)cc2)=NN1	none
O=C(O)c1ccccc1NS(=O)(=O)c1cccc(-n2sc3ccccc3c2=O)c1	Scp-1 inhibitor 94.9
CC(=O)N1C[C@H]2CON(C)[C@H]2C[C@H]1c1cccc(-c2ccccc2C)c1	none
CCC(C)N(C(=O)Cn1nnc(-c2ccc(F)cc2)n1)C1CCS(=O)(=O)C1 (stereo unspecified)	none
C=CC[N+]1(CC(=O)NCc2ccc(NC(C)=O)cc2)CCOCC1	none
CC1C(=O)N(Cc2cn(Cc3ccco3)nn2)CCS(=O)(=O)N1Cc1ccc(-c2cccnc2)cc1 (stereo unspecified)	LMPTP inh 54 (no result: Scp-1 inhibitor)
O=C(c1ccco1)N(CCC(c1ccccc1)c1ccco1)Cc1ccco1 (stereo unspecified)	DNMT1 inh 100, Scp-1 inhibitor 74
Cc1oc2c(C)c3oc(=O)c(CCC(=O)O)c(C)c3cc2c1-c1ccccc1	SUMO1-SIM PPI 38
OCCNc1nc(-c2ccccc2)c2cc(Br)ccc2n1	none
COc1ccc(C2NC(=O)NC3=C2CCc2ccccc23)cc1 (stereo unspecified)	DNMT1 inh 79
Cc1[nH]n(-c2ccccc2)c(=O)c1CCO	none
CSc1ccc(Cn2c(C)c(C(=O)NCCC#N)sc2=O)cc1	none (no result: Scp-1 inhibitor)
C[C@@H]1CN([C@@H](C)CO)C(=O)Cc2cc(NC(=O)Nc3ccc4c(c3)OCO4)ccc2O[C@@H]1CN(C)C(=O)NC1CCCCC1	none
CCN(CC)S(=O)(=O)c1cccc(NC(=O)COC(=O)/C=C/c2ccco2)c1	none
CCOc1ccc(OCC)c(NC(=O)CSCCc2ccccn2)c1	none
CN(C)C(=O)CSc1nc2cc(S(=O)(=O)N3CCOCC3)ccc2o1	none
CSc1nnc(C)c(=O)n1COC(=O)COc1ccccc1	none
O=C(N/N=C/c1ccc(-c2ccc(S(=O)(=O)Nc3ncccn3)cc2)o1)c1cc2ccccc2cc1O	DNMT1 inh 85.5, SUMO1-SIM PPI 38.9
COc1ccc(NC(=O)C(c2ccccc2)n2c(=O)c(-c3cc4ccccc4[nH]3)nc3ccccc32)cc1 (stereo unspecified)	none (no result: DNMT1 inh, STEP inh, Scp-1 inhibitor)
O=C1NN=C(CSc2n[nH]c(=S)s2)CS1	SUMO1-SIM PPI 49.5
CCCCCCC(=O)Nc1nc(C)c(-c2csc(Nc3cc(OC)ccc3OC)n2)s1	SUMO1-SIM PPI 70.0
Cc1ccc(-c2cc(C#N)c(=O)n(Cc3c(Cl)cccc3Cl)c2)cc1	SUMO1-SIM PPI 41.5
CCN1/C(=C/c2cccc[n+]2C)Sc2ccc(OC)cc21	Scp-1 inhibitor 108.9
O=c1c2c3nc4ccccc4nc3n(Cc3ccccc3)c2ncn1Cc1ccco1	LMPTP inh 61.5
Cc1ccc(-c2cc(=O)c3cc(F)ccc3[nH]2)cc1	none
O=S(=O)(O)c1cccc2c(N=Nc3ccc(O)c4ncccc34)cccc12	LMPTP inh 51.3, STEP inh 50.9, Scp-1 inhibitor 94.9
Cc1ccc(C2/C(=C(/O)c3ccccc3)C(=O)C(=O)N2CCN2CCOCC2)o1 (stereo unspecified)	none
Cn1nnnc1SCC1=C(C(=O)O)N2C(=O)[C@@H](NC(=O)[C@H](O)c3ccccc3)[C@H]2SC1	DNMT1 inh 88.1, Scp-1 inhibitor 90.3
